# Screening results as filed in PubChem.
# TRPML3 agonist: human mucolipin-3 channel agonism. hit rate 0.29% among 220,000. Q8TDD5. activation, % at 3 µM. HEK293 TRPML3-YFP, Fluo-8 calcium fluorescence; 100% = the carbachol control signal;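 active = activation above its plate's cutoff, the mean activation of the plate's test wells plus 3 SD, cut at about 12% in these data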;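 note: 0% = DMSO only wells and 100% = carbachol wells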
#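 Test system – HEK293 line with stable expression of human TRPML3-YFP channel · Control set – carbachol 87 µM final as high control (100%), DMSO as low control (0%) · Signal – Fluo-8 calcium dye fluorescence, ex 470-495, em 515-575 nm · Incubation – 1-h 37 °C dye load, 5-s basal, 120-s post-compound reads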
# CRFBP-R2 block: blocks CRF-induced signaling of the CRF-BP/CRF-R2 complex | HEK293 CRF-R2/CRF-BP, CRF-induced calcium fluorescence | inhibition, % at 11.8 µM | hit rate 0.59% among 350,000 | AID 588475;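 active = inhibition of the ligand-induced calcium signal above about 50% at the single tested concentration, limit read from the data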
# zfTRPN1 agonist: zebrafish TRPN1 (NompC) channel agonism. HEK293 zebrafish TRPN1-YFP, Fluo-8 calcium fluorescence; 100% = response to 87 µM carbachol. activation, % at 3 µM. hit rate 0.18% among 220,000;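 active = activation above its plate's cutoff, the mean activation of test wells on that plate plus 3 SD, cut at about 19% in these data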;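 note: 0% = DMSO alone and 100% = 87 µM carbachol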
#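 System: zebrafish TRPN1-YFP in HEK293 cells / Dosing: 3 µM single point / Timing: dye loading 1 h at 37 °C, then 30 min room temperature / Signal: Fluo-8 calcium fluorescence, excitation 470-495 nm, emission 515-575 nm / Read-out basis: percent activation from peak over basal fluorescence ratio, control-normalized / Control set: high carbachol 87 µM, low DMSO alone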
# VIM-2 inhibitor: blocks Pseudomonas aeruginosa VIM-2 metallo-beta-lactamase. purified VIM-2, nitrocefin hydrolysis, epi-absorbance fluorescence. inhibition, % at 5.6 µM. hit rate 0.89% among 290,000;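 active = inhibition above the mean of all tested compounds plus 3 SD, cutoff set per screening run, cut at about 7.5% in these data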;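 note: red hydrolysis product quenches plate fluorescence so inhibitors raise well fluorescence; 0% = enzyme with DMSO and 100% = DMSO without enzyme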
# CRFBP-R2 agonist: agonists of human CRF-binding protein/CRF-R2 receptor complex; HEK293 CRF-R2/CRF-BP, calcium dye fluorescence (FLIPR); percent of saturating CRF peptide response; activation, % at 13.2 µM; hit rate 0.46% among 350,000;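 active = activation of at least 50%, plus an integration ratio under a set limit after plate pattern correction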;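 note: plate controls were neutral control wells without compound for no effect and CRF at EC100 for full effect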
# IMP-1 inh-1: blocks Pseudomonas aeruginosa IMP-1 metallo-beta-lactamase | purified IMP-1, nitrocefin hydrolysis, epi-absorbance fluorescence | inhibition, % at 5.6 µM | hit rate 0.45% among 290,000;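 active = inhibition above the mean plus 3 SD of all compounds in the same screening run, cut at about 4.5% in these data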;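 note: 0% = IMP-1 with DMSO and 100% = DMSO wells lacking enzyme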
#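 System: purified IMP-1 / Input: IMP-1 dispensed at 0.2 nM / Medium: 50 mM HEPES pH 7.1, 50 µM ZnSO4, 0.05% Brij 35 / Timing: 15 min enzyme–compound preincubation, then 25 min nitrocefin reaction, 25 °C / Technique: plate fluorescence quenching by hydrolysis product, ex 480/em 530 nm / Repeats: singlicate testing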
# IMP-1 inh-2: blocks IMP-1 metallo-beta-lactamase in VIM-2 selectivity screen. shares compounds with VIM-2 inhibitor. purified IMP-1, nitrocefin hydrolysis, epi-absorbance fluorescence. inhibition, % at 5.6 µM. 1,300 tested, under 10 active. AID 1856; call rule not given here;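 note: 0% = enzyme with vehicle and 100% = vehicle without enzyme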
# VIM-2 FRET inh: counter-screen for VIM-2 inhibitors: epi-absorbance artifacts via FRET; shares compounds with VIM-2 inhibitor; purified VIM-2, CCF2 FRET substrate hydrolysis; inhibition, % at 5.6 µM; hit rate 23% among 1,300;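 active = inhibition above the mean of all tested compounds plus 3 SD, cut at about 19% in these data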;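 note: 0% = VIM-2 plus DMSO and 100% = no enzyme wells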
# TEM-1 inh: selectivity counter-screen for VIM-2 inhibitors: E. coli TEM-1 inhibitors; shares compounds with VIM-2 inhibitor; Purified TEM-1, nitrocefin hydrolysis, epi-absorbance fluorescence; inhibition, % at 5.6 µM; hit rate 3% among 1,300;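 active = inhibition above that campaign's mean inhibition plus 3 SD, cut at about 0.46% in these data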;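 note: 0% = TEM-1 with DMSO and 100% = TEM-1 with 100 µM potassium clavulanate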
# Target sequence (P62593 whole entry, looked up): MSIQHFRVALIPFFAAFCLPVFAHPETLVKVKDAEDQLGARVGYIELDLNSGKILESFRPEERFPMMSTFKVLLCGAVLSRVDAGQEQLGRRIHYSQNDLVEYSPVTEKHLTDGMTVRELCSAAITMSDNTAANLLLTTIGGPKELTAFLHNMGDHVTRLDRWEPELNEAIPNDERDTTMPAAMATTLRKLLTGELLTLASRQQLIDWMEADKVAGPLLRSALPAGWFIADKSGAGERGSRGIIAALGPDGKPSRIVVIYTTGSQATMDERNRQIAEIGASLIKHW
# VIM-2 confirm 2: confirmation of P. aeruginosa VIM-2 metallo-beta-lactamase inhibitors | shares compounds with VIM-2 inhibitor | purified VIM-2, nitrocefin hydrolysis, epi-absorbance | inhibition, % at 5.6 µM | hit rate 96% among 1,300;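 active = inhibition of the VIM-2 beta-lactamase enzyme above about 11% from the earlier first-round screen, limit read from the data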;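 note: 0% = VIM-2 with DMSO and 100% = buffer wells without enzyme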
# The depositor's hits bear a star; nt = not tested or not shown. An excerpt weighted towards active compounds, which were near 2.1% of everything screened.
SMILES,TRPML3 agonist,CRFBP-R2 block,zfTRPN1 agonist,VIM-2 inhibitor,CRFBP-R2 agonist,IMP-1 inh-1,IMP-1 inh-2,VIM-2 FRET inh,TEM-1 inh,VIM-2 confirm 2
CCN(CC)CCNc1cc(C)c(C#N)c2nc3ccccc3n12,nt,-37,nt,22*,23,-3,-3,-8,-6,37*
CC(C)N(CCCNC(=O)c1nn(C)c2c1CS(=O)(=O)c1ccccc1-2)Cc1ccccc1,nt,-10,nt,-2,1,-3,nt,nt,nt,nt
CC(=O)C(Cc1ccccc1)NC(=O)COC(=O)c1cc(S(=O)(=O)N2CCOCC2)ccc1F (stereo not drawn),nt,2,nt,nt,-1,nt,nt,nt,nt,nt
CCSc1ccc2nnc(-c3cccc(F)c3)n2n1,-1,-42,-1,12*,2,-2,-3,-9,-6,23*
CN1CCN(C(=O)CSc2ccc(C(F)(F)F)cc2[N+](=O)[O-])CC1,0,3,0,13*,-3,0,-3,-2,-6,38*
COC(=O)C1(C)COP(=O)(NC23CC4CC(CC(C4)C2)C3)OC1 (stereo not drawn),nt,33,nt,nt,-1,nt,nt,nt,nt,nt
O=C(Cc1ccc(S(=O)(=O)N2CCOCC2)s1)NCCc1ccc(F)cc1,nt,-14,nt,nt,0,nt,nt,nt,nt,nt
O=C(COc1ccc(Cl)cc1Cl)NN1C(=O)C2C3C=CC(C3)C2C1=O (stereo not drawn),1,14,0,-3,-3,-3,nt,nt,nt,nt
Cc1cccc(OCC(=O)Nc2ccc3c(c2)nc2n3CCOC2)c1,nt,9,nt,-2,-2,-3,nt,nt,nt,nt
O=C(COc1ccc2c3c(c(=O)oc2c1)CCC3)NCc1ccncc1,nt,-6,nt,29*,0,-2,-3,-3,-4,39*
CCN(CC)CCOC(=O)c1cccc2c1-c1ccccc1C2O (stereo not drawn),0,-7,1,25*,0,0,-5,4,-9,43*
O=C(NCc1ccco1)c1cccn2c(=O)c3sccc3nc12,0,-2,-1,19*,1,-2,-2,-3,-8,34*
CCN1CCN(c2ccc(NC(=O)COc3ccccc3Cl)cc2)CC1,2,-30,2,14*,3,-2,-3,-1,-8,31*
Cc1nnc2c3ccccc3c(-c3cccs3)nn12,0,-14,0,28*,-3,-2,-3,1,-5,40*
CN1CCN(c2ccc(NC(=O)COc3cccc4ccccc34)cc2)CC1,nt,-11,nt,28*,0,-3,-3,-5,-4,33*
COc1ccc(-c2cc(C(F)(F)F)nc(N3CCN(C)CC3)n2)cc1OC,0,-15,-1,18*,-1,0,-2,1,-6,30*
Cc1c(OCC(=O)NCc2ccncc2)ccc2c3c(c(=O)oc12)CCC3,nt,15,nt,50*,-1,-6,-2,-5,-13,57*
C[C@@H]1CN(Cc2nnnn2CC(=O)NCCCn2cccn2)C[C@H](C)O1,nt,7,nt,nt,2,nt,nt,nt,nt,nt
O=C1CCCC/C1=C/Nc1cccc(C(F)(F)F)c1,0,-5,1,13*,-1,-3,-2,30*,1.4*,25*
CCn1c(SCC(=O)Nc2cc(C)on2)nc2c(c1=O)SCC2,nt,-1,nt,-1,0,-3,nt,nt,nt,nt
